What all share (type): cell-based
The nature of test [1]: Binding affinity for nicotinic acetylcholine receptor alpha4-beta2 from mouse M10 cells; n=3. The method, boiled down:
(§1)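 α4β2 receptor immunoisolated with mAb 270 from mouse fibroblast M10 cells. Competition binding against (−)-[³H]nicotine at 7 nM. Ki was obtained from IC50 by Cheng–Prusoff, Ki = IC50/(1 + [L]/KD), with KD 3.8 nM.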

In test [2] the target is T1, Neuronal acetylcholine receptor subunit alpha-7 (Homo sapiens, UniProt P36544). As to the kind of experiment: Binding affinity for nicotinic acetylcholine receptor alpha 7 from human neuroblastoma SH-SY5Y cells; n=3.
Test [3] in a line: Dissociation constant for nicotinic acetylcholine receptor alpha4-beta2 of mouse M10 cells; n=3. A digest of the protocol:
as §1

The target of test [4] is T1, Neuronal acetylcholine receptor subunit alpha-7. The test can be described thus: Dissociation constant for nicotinic acetylcholine receptor alpha 7 from human neuroblastoma SH-SY5Y cells; n=3.

T1 sequence (P36544 whole entry): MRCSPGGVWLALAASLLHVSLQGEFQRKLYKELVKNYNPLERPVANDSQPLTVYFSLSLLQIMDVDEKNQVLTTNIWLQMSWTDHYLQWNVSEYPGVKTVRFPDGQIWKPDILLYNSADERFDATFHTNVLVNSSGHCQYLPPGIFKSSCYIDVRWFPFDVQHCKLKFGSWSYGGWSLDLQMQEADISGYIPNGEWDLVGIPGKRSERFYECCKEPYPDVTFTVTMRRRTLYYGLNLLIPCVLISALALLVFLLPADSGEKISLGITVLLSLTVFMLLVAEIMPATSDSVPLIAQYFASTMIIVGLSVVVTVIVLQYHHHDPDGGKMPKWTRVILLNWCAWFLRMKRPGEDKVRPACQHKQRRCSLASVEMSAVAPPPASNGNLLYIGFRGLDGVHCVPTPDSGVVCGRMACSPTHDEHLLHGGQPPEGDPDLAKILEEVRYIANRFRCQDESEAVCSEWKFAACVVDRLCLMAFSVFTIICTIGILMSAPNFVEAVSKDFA

Turning to `c1cc2c(cn1)C1CCC(CC2)N1` (racemic), the Ki in test [1] was 1.3 nM; in test [2], more than 100 µM. Besides, the results for the Kd in test [3] and in test [4] were 0.00308 µM and 0.00106 µM, respectively.
As to `Cc1cc2c(cn1)C1CCC(CC2)N1` (racemic), the Ki was 0.39 nM in test [1] and approximately 1000 µM in test [2]. Also, the Kd in test [3] is 0.00039 µM; in test [4], 0.00106 µM.
`Clc1ccc(C2CC3CCC2N3)cn1` (racemic) [EPIBATIDINE] had a Ki in test [1] of 0.035 nM. For the same compound, the Kd in test [3] came out at 0.00308 µM; in test [4], 0.00106 µM.
Take `c1cncc([C@@H]2CCCN2)c1` (racemic) [NORNICOTINE]: the Ki turned out to be 14 nM in test [1] and 138 µM in test [2]. In addition, in test [4], the Kd amounted to 0.00106 µM.
As to `CN1CCC[C@@H]1c1cccnc1` [R-NICOTINE], the Ki in test [1] was determined as 2.5 nM. In addition, the Kd in test [3] came to 0.0038 µM.

As usually defined, the Ki is a measure of affinity in units of concentration, obtained from inhibition or displacement. Read a high Ki as weaker binding. By Kd is commonly meant the equilibrium constant for the complex coming apart. A higher Kd goes with lower affinity.

The values are drawn from ChEMBL document CHEMBL1141973, “6'-Methylpyrido[3,4-b]norhomotropane: synthesis and outstanding potency in relation to the alpha4beta2 nicotinic receptor pharmacophore model” (Bioorg Med Chem Lett, 2005).
